# Data from ChEMBL document CHEMBL5058577, “EUbOPEN Chemogenomics Library 2 (Multiplex)” (2022).
# System: HEK-293T
# Test: Multiplex assay against HEK293T
# Format: toxicity, cell-based
# Conditions: human
# How it was run: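 Phenotypes for tubulin, mitochondrial mass and membrane permeability are expressed as per cents of healthy-nucleus cells. Cells were stained live at seeding with Hoechst33342, BioTracker Green Microtubule Cytoskeleton Dye, MitoTracker Red and Annexin V Alexa Fluor 680, then imaged after compound addition on a CQ1 microscope at 37°C and 5% CO2. Machine-learning gating in CellPathfinder separated Hoechst high-intensity objects from normal cells, divided normal cells by nuclear state (healthy, pyknosed, fragmented) and divided pyknosed cells into mitotic or apoptotic.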
# [1] = 12 h, 1 µM, compound concentration 1 uM, replicate 1
# [2] = 12 h, 1 µM, compound concentration 1 uM, replicate 2
# [3] = 12 h, 10 µM, compound concentration 10 uM, replicate 1
# [4] = 12 h, 10 µM, compound concentration 10 uM, replicate 2
# [5] = 24 h, 1 µM, compound concentration 1 uM, replicate 1
# [6] = 24 h, 1 µM, compound concentration 1 uM, replicate 2
# [7] = 24 h, 10 µM, compound concentration 10 uM, replicate 1
# [8] = 24 h, 10 µM, compound concentration 10 uM, replicate 2
# [9] = 48 h, 1 µM, compound concentration 1 uM, replicate 1
# [10] = 48 h, 1 µM, compound concentration 1 uM, replicate 2
# [11] = 48 h, 10 µM, compound concentration 10 uM, replicate 1
# [12] = 48 h, 10 µM, compound concentration 10 uM, replicate 2
compound,measurement,setting,value
CSc1ccccc1N1CCN(CCCCCC(=O)NC2CCCc3ccccc32)CC1.Cl (configuration not stated),Population Apoptotic (%),[1],45%
same,Population Fragmented Nuclei (%),[1],6%
same,Population Healthy Nuclei (%),[1],74%
same,Population Hoechst High Intensity Objects (%),[1],8%
same,Population Membrane Permeable-Phenotype (%),[1],0%
same,Population Mitochondria Different-Phenotype (%),[1],68%
same,Population Mitotic Cells (%),[1],54%
same,Population Normal (%),[1],91%
same,Population Pyknosed Nuclei (%),[1],18%
same,Population Tubulin-Different-Phenotype (%),[1],59%
same,Total Cell Count,[1],391
same,Population Hoechst High Intensity Objects (%),[2],12%
same,Population Mitochondria Different-Phenotype (%),[2],75%
same,Population Normal (%),[2],87%
same,Population Pyknosed Nuclei (%),[2],19%
same,Population Tubulin-Different-Phenotype (%),[2],43%
same,Total Cell Count,[2],322
same,Population Apoptotic (%),[3],80%
same,Population Fragmented Nuclei (%),[3],8%
same,Population Healthy Nuclei (%),[3],68%
same,Population Hoechst High Intensity Objects (%),[3],15%
same,Population Membrane Permeable-Phenotype (%),[3],0%
same,Population Mitochondria Different-Phenotype (%),[3],97%
same,Population Mitotic Cells (%),[3],20%
same,Population Normal (%),[3],84%
same,Population Pyknosed Nuclei (%),[3],22%
same,Population Tubulin-Different-Phenotype (%),[3],59%
same,Total Cell Count,[3],316
same,Population Apoptotic (%),[4],79%
same,Population Fragmented Nuclei (%),[4],5%
same,Population Healthy Nuclei (%),[4],74%
same,Population Hoechst High Intensity Objects (%),[4],16%
same,Population Normal (%),[4],83%
same,Population Pyknosed Nuclei (%),[4],19%
same,Population Tubulin-Different-Phenotype (%),[4],65%
same,Total Cell Count,[4],304
same,Population Apoptotic (%),[5],36%
same,Population Fragmented Nuclei (%),[5],8%
same,Population Healthy Nuclei (%),[5],79%
same,Population Hoechst High Intensity Objects (%),[5],4%
same,Population Membrane Permeable-Phenotype (%),[5],0%
same,Population Mitochondria Different-Phenotype (%),[5],50%
same,Population Mitotic Cells (%),[5],63%
same,Population Normal (%),[5],95%
same,Population Pyknosed Nuclei (%),[5],11%
same,Population Tubulin-Different-Phenotype (%),[5],41%
same,Total Cell Count,[5],508
same,Population Apoptotic (%),[6],41%
same,Population Healthy Nuclei (%),[6],75%
same,Population Hoechst High Intensity Objects (%),[6],7%
same,Population Mitochondria Different-Phenotype (%),[6],70%
same,Population Mitotic Cells (%),[6],58%
same,Population Normal (%),[6],92%
same,Population Pyknosed Nuclei (%),[6],16%
same,Population Tubulin-Different-Phenotype (%),[6],44%
same,Total Cell Count,[6],356
same,Population Apoptotic (%),[7],75%
same,Population Fragmented Nuclei (%),[7],5%
same,Population Healthy Nuclei (%),[7],70%
same,Population Hoechst High Intensity Objects (%),[7],21%
same,Population Membrane Permeable-Phenotype (%),[7],0%
same,Population Mitochondria Different-Phenotype (%),[7],98%
same,Population Mitotic Cells (%),[7],24%
same,Population Normal (%),[7],78%
same,Population Pyknosed Nuclei (%),[7],23%
same,Population Tubulin-Different-Phenotype (%),[7],53%
same,Total Cell Count,[7],303
same,Population Apoptotic (%),[8],69%
same,Population Fragmented Nuclei (%),[8],7%
same,Population Healthy Nuclei (%),[8],73%
same,Population Hoechst High Intensity Objects (%),[8],20%
same,Population Mitochondria Different-Phenotype (%),[8],97%
same,Population Mitotic Cells (%),[8],30%
same,Population Normal (%),[8],79%
same,Population Pyknosed Nuclei (%),[8],18%
same,Population Tubulin-Different-Phenotype (%),[8],48%
same,Total Cell Count,[8],315
same,Population Apoptotic (%),[9],32%
same,Population Fragmented Nuclei (%),[9],10%
same,Population Healthy Nuclei (%),[9],78%
same,Population Hoechst High Intensity Objects (%),[9],4%
same,Population Membrane Permeable-Phenotype (%),[9],0%
same,Population Mitochondria Different-Phenotype (%),[9],39%
same,Population Mitotic Cells (%),[9],67%
same,Population Normal (%),[9],95%
same,Population Pyknosed Nuclei (%),[9],10%
same,Population Tubulin-Different-Phenotype (%),[9],27%
same,Total Cell Count,[9],747
same,Population Apoptotic (%),[10],45%
same,Population Healthy Nuclei (%),[10],76%
same,Population Hoechst High Intensity Objects (%),[10],6%
same,Population Mitochondria Different-Phenotype (%),[10],59%
same,Population Mitotic Cells (%),[10],54%
same,Population Normal (%),[10],93%
same,Population Pyknosed Nuclei (%),[10],13%
same,Population Tubulin-Different-Phenotype (%),[10],31%
same,Total Cell Count,[10],471
same,Population Apoptotic (%),[11],76%
same,Population Fragmented Nuclei (%),[11],11%
same,Population Healthy Nuclei (%),[11],73%
same,Population Hoechst High Intensity Objects (%),[11],28%
same,Population Membrane Permeable-Phenotype (%),[11],0%
same,Population Mitochondria Different-Phenotype (%),[11],97%
same,Population Mitotic Cells (%),[11],23%
same,Population Normal (%),[11],71%
same,Population Pyknosed Nuclei (%),[11],14%
same,Population Tubulin-Different-Phenotype (%),[11],67%
same,Total Cell Count,[11],365
same,Population Apoptotic (%),[12],56%
same,Population Fragmented Nuclei (%),[12],13%
same,Population Hoechst High Intensity Objects (%),[12],18%
same,Population Mitochondria Different-Phenotype (%),[12],93%
same,Population Mitotic Cells (%),[12],43%
same,Population Normal (%),[12],81%
same,Population Pyknosed Nuclei (%),[12],13%
same,Population Tubulin-Different-Phenotype (%),[12],56%
same,Total Cell Count,[12],385
